Test results reported in ChEMBL document CHEMBL5329178, “Synthesis and antibacterial activity of 2-benzylidene-3-oxobutanamide derivatives against resistant pathogens” (RSC Med Chem, 2023).
The source made the active and inactive calls. The calls are words filed in the database; no cut-off is given here.

How the values were obtained:
[1] = Solubility of the compound in water; format: physicochemical; details: buffer
[2] = Octanol/Water partition coefficient, logP of the compound; format: physicochemical
[3] = Cytotoxicity against human HEK293 cells assessed as cell viability at 64 ug/ml relative to control; format: toxicity, cell-based; details: at 64 µg/mL, read-out: Activity
Escherichia coli = assay: Antibacterial activity against Escherichia coli assessed as growth inhibition at 32 ug/mL by whole cell growth inhibition assay relative to control; format: functional; details: read-out: GI
Method in brief: (§1)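 Primary single-concentration screen at 32 µg/mL, final DMSO ≤1%, duplicate on different plates. Mid-log cultures in cation-adjusted Mueller Hinton broth at 5×10^5 CFU/mL; 37 °C, 18 h, no shaking. OD600 read; % growth inhibition relative to media-only and untreated-bacteria controls on the same plate. Strains: E. coli ATCC 25922, A. baumannii ATCC 19606, S. aureus ATCC 43300 (MRSA).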

[4] = Hemolytic activity in RBC (unknown origin) assessed as cell viability at 64 ug/ml relative to control; format: toxicity, cell-based, Erythrocyte; details: red blood cells (erythrocytes), at 64 µg/mL, read-out: Activity
Staphylococcus aureus [5] = assay: Antibacterial activity against Staphylococcus aureus assessed as growth inhibition at 32 ug/mL by whole cell growth inhibition assay relative to control; format: functional; details: read-out: GI; method in brief: as §1
Staphylococcus aureus [6] = assay: Antibacterial activity against methicillin resistant Staphylococcus aureus assessed as growth inhibition at 32 ug/mL by HIT assay relative to control; format: functional; details: read-out: GI
Method in brief: (§2)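 A. baumannii ATCC 19606 and MRSA ATCC 43300 were grown overnight in cation-adjusted Mueller Hinton broth at 37 °C, subcultured to mid-log, and added at 5×10^5 CFU/mL to an 8-point, 2-fold dilution series (32–0.25 µg/mL; ≤0.5% DMSO). After 18 h static at 37 °C, OD600 was read. Percent inhibition was taken against media-only and untreated-bacteria wells, in duplicate. MIC was the lowest concentration giving ≥80% inhibition.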

Acinetobacter baumannii [7] = assay: Antibacterial activity against Acinetobacter baumannii assessed as growth inhibition at 32 ug/mL by whole cell growth inhibition assay relative to control; format: functional; details: read-out: GI; method in brief: as §1
Staphylococcus aureus [8] = assay: Bacteriostatic activity against Staphylococcus aureus ATCC 700698 assessed as log reduction in colony forming unit measured per ml after 24 hrs by time kill assay; format: functional
Method in brief: (§3)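 Time-kill assay in cation-adjusted MHB. Overnight cultures (S. aureus MRSA ATCC 700698; A. baumannii ATCC 19606) diluted 1:10,000, grown 2 h at 37 °C, 220 rpm to early exponential phase. […] Aliquots taken at intervals, tenfold serially diluted, plated on MHA overnight at 37 °C for CFU counts.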

Staphylococcus aureus [9] = assay: Antibacterial activity against methicillin resistant Staphylococcus aureus assessed as growth inhibition at 16 ug/mL by HIT assay relative to control; format: functional; details: read-out: GI; method in brief: as §2
Staphylococcus aureus [10] = assay: Antibacterial activity against methicillin resistant Staphylococcus aureus assessed as growth inhibition; format: functional, organism-based; method in brief: as §2
Acinetobacter baumannii [11] = assay: Antibacterial activity against susceptible Acinetobacter baumannii; format: functional
Acinetobacter baumannii [12] = assay: Bactericidal activity against multi-drug resistant Acinetobacter baumannii assessed as log reduction in colony forming unit measured after 24 hrs by time kill assay; format: functional
Method in brief: (§4)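 MRSA ATCC 700698 and A. baumannii ATCC 19606 overnight cultures were diluted 1:10,000 in MHB and grown 2 h at 37 °C and 220 rpm to early exponential phase. […] At intervals, aliquots were tenfold serially diluted, plated on MHA and incubated overnight at 37 °C for CFU counts.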

Staphylococcus aureus [13] = assay: Bacteriostatic activity against methicillin resistant Staphylococcus aureus assessed as log reduction in colony forming unit measured after 24 hrs by time kill assay; format: functional; method in brief: as §4
Staphylococcus aureus [14] = assay: Antibacterial activity against methicillin resistant Staphylococcus aureus assessed as growth inhibition at 2 ug/mL by HIT assay relative to control; format: functional; details: read-out: GI; method in brief: as §2
Acinetobacter baumannii [15] = assay: Antibacterial activity against Multi drug resistant Acinetobacter baumannii assessed as growth inhibition at 16 ug/mL by HIT assay relative to control; format: functional; details: read-out: GI; method in brief: as §2
Acinetobacter baumannii [16] = assay: Bactericidal activity against Acinetobacter baumannii assessed as log reduction in bacterial count measured after 24 hrs by time kill assay; format: functional; method in brief: as §3
Acinetobacter baumannii [17] = assay: Antibacterial activity against Multi drug resistant Acinetobacter baumannii assessed as growth inhibition at 32 ug/mL by HIT assay relative to control; format: functional; details: read-out: GI; method in brief: as §2

SMILES | solubility [1] | logP [2] | inhibition of growth at 32 µg/mL (Escherichia coli) | inhibition of growth at 32 µg/mL (Staphylococcus aureus [5]) | inhibition of growth at 32 µg/mL (Acinetobacter baumannii [7]) | further results
CC(=O)/C(=C/c1cccc(Br)c1)C(N)=O | Soluble | 1.73 | – | – | – | –
COc1cccc(/C=C(/C(C)=O)C(N)=O)c1OC | Soluble | 1.3 | – | – | – | –
CC(=O)/C(=C/c1ccccc1Br)C(N)=O | Soluble | 1.62 | 51.6% | 93.8% | 60% | viability at 64 ug/ml [3]: 90.2%; viability at 64 ug/ml [4]: 95.3%; inhibition of growth at 32 µg/mL (Staphylococcus aureus [6]): 80%; Activity (Staphylococcus aureus [8]): 2 log10CFU/ml
CC(=O)/C(=C/c1ccc(C)cc1)C(N)=O | Soluble | 1.68 | – | – | – | –
CC(=O)/C(=C/c1ccccc1)C(N)=O | Soluble | 1.6 | – | – | – | –
CCc1ccc(/C=C(/C(C)=O)C(N)=O)cc1[N+](=O)[O-] | Soluble | 1.31 | 25.5% | 82.7% | 27.7% | viability at 64 ug/ml [3]: 88.9%; viability at 64 ug/ml [4]: 94.5%; inhibition of growth at 16 µg/mL (Staphylococcus aureus [9]): 99.2%
CC(=O)/C(=C/c1cccc(C#N)c1)C(N)=O | Soluble | 1.15 | – | – | – | –
CC(=O)/C(=C/c1ccccc1[N+](=O)[O-])C(N)=O | Soluble | 1.09 | – | – | – | –
CC(=O)/C(=C/c1ccc(C#N)cc1)C(N)=O | Soluble | 1.13 | – | – | – | –
CCc1ccc(/C=C(/C(C)=O)C(N)=O)cc1 | Soluble | 1.99 | – | – | – | –
CC(=O)/C(=C/c1ccccc1F)C(N)=O | Soluble | 1.66 | 59.7% | 43.8% | 58.2% | –
CC(=O)/C(=C/c1ccc(Cl)cc1)C(N)=O | Soluble | 1.88 | 67.8% | 87.5% | 65.4% | –
CN[C@H](CC(C)C)C(=O)N[C@H]1C(=O)N[C@@H](CC(N)=O)C(=O)N[C@H]2C(=O)N[C@H]3C(=O)N[C@H](C(=O)N[C@H](C(=O)O)c4cc(O)cc(O)c4-c4cc3ccc4O)[C@H](O)c3ccc(c(Cl)c3)Oc3cc2cc(c3O[C@@H]2O[C@H](CO)[C@@H](O)[C@H](O)[C@H]2O[C@H]2C[C@](C)(N)[C@H](O)[C@H](C)O2)Oc2ccc(cc2Cl)[C@H]1O.Cl [VANCOMYCIN HYDROCHLORIDE] | – | – | – | – | – | growth inhibition (GI) (Staphylococcus aureus [10]): inactive; MIC (Acinetobacter baumannii [11]): 0.25 µg/mL
COc1cc(/C=C/C(=O)CC(=O)/C=C/c2ccc(O)c(OC)c2)ccc1O [CURCUMIN] | Soluble | 3.03 | – | – | – | –
CC(=O)/C(=C/c1cccc([N+](=O)[O-])c1)C(N)=O | Soluble | 1.15 | 51.1% | 83.7% | 98% | viability at 64 ug/ml [3]: 93.8%; viability at 64 ug/ml [4]: 96.4%; Activity (Acinetobacter baumannii [12]): >3 log10CFU; Activity (Staphylococcus aureus [13]): >3 log10CFU; inhibition of growth at 2 µg/mL (Staphylococcus aureus [14]): 99.4%; inhibition of growth at 16 µg/mL (Acinetobacter baumannii [15]): 98.2%; Activity (Staphylococcus aureus [8]): 2 log10CFU/ml
CC(=O)/C(=C/c1cccc(F)c1)C(N)=O | Soluble | 1.49 | – | – | – | –
CC(=O)/C(=C/c1ccccc1Cl)C(N)=O | Soluble | 1.38 | 66.8% | 98.1% | 58.8% | –
CC(=O)/C(=C/c1ccc(OCc2ccccc2)cc1)C(N)=O | Soluble | 2.72 | – | – | – | –
CC(=O)/C(=C/c1ccc(Br)cc1)C(N)=O | Soluble | 1.62 | 51.8% | 83.7% | 53% | viability at 64 ug/ml [3]: 94.8%; viability at 64 ug/ml [4]: 98.9%; inhibition of growth at 32 µg/mL (Staphylococcus aureus [6]): 94.2%; Activity (Staphylococcus aureus [8]): 2 log10CFU/ml
CC(=O)/C(=C/c1ccc(O)cc1)C(N)=O | Soluble | 0.94 | – | – | – | –
O=C(/C=C/c1ccccc1)c1ccccc1 [CHALCONE] | Soluble | 3.29 | – | – | – | –
COc1cc(/C=C(/C(C)=O)C(N)=O)cc(OC)c1OC | Soluble | 1.41 | – | – | – | –
CC(=O)/C(=C/c1ccccc1C#N)C(N)=O | Soluble | 1.09 | 52.1% | 14.4% | 70.8% | viability at 64 ug/ml [3]: 97.6%; viability at 64 ug/ml [4]: 92.2%; log(activity) (Acinetobacter baumannii [16]): >3; inhibition of growth at 32 µg/mL (Acinetobacter baumannii [17]): 50.5%
CC(=O)/C(=C/c1ccc2c(c1)OCO2)C(N)=O | Soluble | 1.23 | – | – | – | –
CC(=O)/C(=C/c1ccc([N+](=O)[O-])cc1)C(N)=O | Soluble | 1.13 | 68.1% | 98.2% | 30.5% | viability at 64 ug/ml [3]: 90.6%; viability at 64 ug/ml [4]: 95.1%; inhibition of growth at 2 µg/mL (Staphylococcus aureus [14]): 98.7%; Activity (Staphylococcus aureus [8]): 2 log10CFU/ml
CC(=O)/C(=C/c1ccc(C(F)(F)F)cc1)C(N)=O | Soluble | 2.43 | – | – | – | –
